Activity calls are given as the source filed them. The calls are words filed in the database; no cut-off is given here.

In data set [1] the test system is SH-SY5Y. In words: Inhibition of RSL3-induced lipid peroxidation in human SH-SY5Y cells at 10 uM incubated for 24 hrs by BODIPY-C11'581/591 probe-based flow cytometric analysis. It is filed as functional, cell-based. The gist of the method: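 SH-SY5Y seeded 2×10^4/well and adhered 24 h, then given compound plus RSL3 (500 nM) for 24 h. Stained with BODIPY-C11 581/591 (1 μM) for 30 min at 37 °C in the dark. Flow cytometry at ex 488, em 525±25 nm, 10,000 events. Controls: untreated (negative), DEM 1 mM, and RSL3 alone.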

In data set [2] the test system is SH-SY5Y. Nature of the data set: (§1) Neurotoxicity against human SH-SY5Y cells assessed as cell viability at 10 to 40 uM after 24 hrs […] relative to control. It is filed as toxicity, cell-based. Conditions: sh-sy5y, 24 h, 40 µM.
Data set [3] deals with HEK293. Nature of the data set: Inhibition of (1S,3R)-RSL3-induced ferroptosis in HEK293 cells preincubated for 4 hrs followed by (1S,3R)-RSL3 stimulation and measured at next day by MTS assay. Conditions: Homo sapiens.
Data set [4] has as its target Amyloid-beta precursor protein (Homo sapiens) (UniProt P05067). In words: Inhibition of HFIP-pretreated amyloid beta (1 to 42 residues) (unknown origin) self aggregation at 25 uM after 7 days by ThT-based fluorometric method relative to control. The gist of the method:
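Aβ1-42 (25 μM) incubated with or without inhibitor (25 μM, 1:1) in 10 mM phosphate buffer pH 7.4 with 100 mM NaCl at 37 °C for 7 days. Inhibitor-only blanks included. Samples diluted in 50 mM glycine-NaOH pH 8.0 containing 5 μM ThT, fluorescence read at ex 440/em 485 nm. % inhibition = (1−IFi/IFc)×100 after background subtraction, triplicate.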

Data set [5] deals with SH-SY5Y. In words: Neuroprotective activity against amyloid beta (1 to 42)-induced neurodegeneration in human SH-SY5Y cells assessed as cell viability at 1 uM preincubated for 4 hrs followed by amyloid beta (1 to 42) addition and measured after 48 hrs by MTS assay (reference value: 55.1%). The class given is functional. The conditions noted are these: read-out: Activity.
The test system of data set [6] is SH-SY5Y. In words: Neuroprotective activity against amyloid beta (1 to 42)-induced neurodegeneration in human SH-SY5Y cells assessed as increase in cell viability at 1 uM preincubated for 4 hrs followed by amyloid beta (1 to 42) addition after 48 hrs by micrograph method. The class given is functional, cell-based. The gist of the method:
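SH-SY5Y cells pretreated with compound (1 μM), then exposed to Aβ1-42 (10 μM) for 48 h. Cell morphology and clumping assessed by light micrographs against vehicle and Aβ-alone cells.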

Data set [7] deals with SH-SY5Y. In words: Neuroprotective activity against amyloid beta (1 to 42)-induced neurodegeneration in human SH-SY5Y cells assessed as cell viability at 0.5 uM preincubated for 4 hrs followed by amyloid beta (1 to 42) addition and measured after 48 hrs by MTS assay (reference value: 55.1%). The conditions noted are these: read-out: Activity. It is filed as functional.
For data set [8], the system named is HEK293. In words: Inhibition of erastin-induced ferroptosis in HEK293 cells preincubated for 4 hrs followed by erastin stimulation and measured at next day by MTS assay. It is filed as functional, cell-based, Homo sapiens. An outline of the steps: (§2)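 HEK-293 cells grown in DMEM with 10 % FBS, 1 % pen/strep and 1 mM sodium pyruvate, 37 °C, 5 % CO2. Seeded 5000/well for 24 h. Compounds at a range of concentrations added 4 h before ferroptosis induction with (1S,3R)-RSL3 (500 nM) or erastin (10 μM). MTS viability read 24 h after induction, normalized to vehicle. IC50 taken as the mean of ≥3 experiments.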

The test system of data set [9] is SH-SY5Y. Nature of the data set: Neuroprotective activity against amyloid beta (1 to 42)-induced neurodegeneration in human SH-SY5Y cells assessed as cell viability at 10 uM preincubated for 4 hrs followed by amyloid beta (1 to 42) addition and measured after 48 hrs by MTS assay (reference value: 60.4%). The conditions noted are these: for viability at 10 µM: read-out: Activity. The class given is functional.

Data set [10] in a line: as §1. Conditions: SH-SY5Y cells, read-out: Activity. It is filed as toxicity, cell-based.
Data set [11] has as its system SH-SY5Y. Nature of the data set: Inhibition of amyloid beta (1 to 42)-induced lipid peroxidation in human SH-SY5Y cells at 10 uM incubated for 48 hrs by BODIPY-C11'581/591 probe-based flow cytometric analysis. The class given is functional, cell-based. An outline of the steps:
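SH-SY5Y seeded 2×10^4/well and adhered 24 h, then given compound with Aβ1-42 for 48 h. Stained with BODIPY-C11 581/591 (1 μM) for 30 min at 37 °C in the dark. Flow cytometry at ex 488, em 525±25 nm, 10,000 events. Untreated, DEM (1 mM) and Aβ-alone controls.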

Data set [12] relates to HEK293. Nature of the data set: Inhibition of (1S,3R)-RSL3-induced ferroptosis in HEK293 cells preincubated for 4 hrs followed by erastin stimulation and measured at next day by MTS assay. It is filed as functional, cell-based, Homo sapiens. The gist of the method: as §2
[13] abbreviates: Homo sapiens, HEK293, read-out: IC50.

Amyloid-beta precursor protein (Homo sapiens), sequence (P05067 whole entry, the tested form may be a part): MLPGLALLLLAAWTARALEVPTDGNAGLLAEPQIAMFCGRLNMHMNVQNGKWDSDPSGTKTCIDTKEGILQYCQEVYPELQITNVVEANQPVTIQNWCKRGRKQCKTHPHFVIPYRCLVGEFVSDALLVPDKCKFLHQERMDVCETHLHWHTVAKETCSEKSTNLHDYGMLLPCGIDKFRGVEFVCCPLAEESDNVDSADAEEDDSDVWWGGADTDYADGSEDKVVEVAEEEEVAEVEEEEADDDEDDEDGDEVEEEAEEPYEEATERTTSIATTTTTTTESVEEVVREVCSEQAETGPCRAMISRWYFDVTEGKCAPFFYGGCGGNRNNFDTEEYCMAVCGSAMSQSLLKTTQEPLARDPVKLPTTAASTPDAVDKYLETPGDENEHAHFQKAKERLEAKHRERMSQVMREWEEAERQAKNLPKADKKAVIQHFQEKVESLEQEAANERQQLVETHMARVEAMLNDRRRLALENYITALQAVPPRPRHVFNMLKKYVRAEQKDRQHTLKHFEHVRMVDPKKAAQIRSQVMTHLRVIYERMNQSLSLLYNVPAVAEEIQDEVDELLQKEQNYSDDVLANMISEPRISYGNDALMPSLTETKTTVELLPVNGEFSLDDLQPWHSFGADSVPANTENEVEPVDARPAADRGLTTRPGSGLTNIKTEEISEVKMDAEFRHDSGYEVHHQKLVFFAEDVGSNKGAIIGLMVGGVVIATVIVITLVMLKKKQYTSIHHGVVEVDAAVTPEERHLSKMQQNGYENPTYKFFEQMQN

As for `COc1ccc(/C=C/C(=O)c2ccc(O)c(O)c2O)cc1`, the inhibition result in the data set with SH-SY5Y [1] was “Active”. Moreover, the Activity result in the data set on SH-SY5Y [2] is on record as “Non-Toxic”. Moreover, the results for the IC50 in the data set with HEK293 [3] and in the data set on HEK293 [8] (setting [13]) were 1770 nM and 3880 nM, respectively. In data set [4], the inhibition is 70.3 to 76.3%. Also, in the data set on SH-SY5Y [5], the viability at 1 µM is 70.8 to 77.5%. For the same molecule, the result with SH-SY5Y [6] was Active. In addition, in the data set with SH-SY5Y [7], the viability at 0.5 µM was 66.7 to 73.8%. The viability at 10 µM with SH-SY5Y [9] lay within 96.5 to 106%.
Turning to `Cc1cccc(/C=C/C(=O)c2cc(O)cc(O)c2)c1`, in the data set with SH-SY5Y [2], the Activity entry was “Non-Toxic”. Moreover, the inhibition in data set [4] turned out to be 27.2%. In addition, the result in the data set on SH-SY5Y [9] was Active.
On to `Cc1cccc(/C=C/C(=O)c2cccc(O)c2)c1`, for which, in data set [10], the viability at 24 h, up to 40 µM was 73.6 to 77.4%. Also, the inhibition entry in [4] is “inactive”.
For the molecule `COc1ccc(/C=C/C(=O)c2cc(O)cc(O)c2)cc1`, the Activity result in the data set with SH-SY5Y [2] is reported as “Non-Toxic”. Further, the inhibition in [4] was 19%. The outcome in the data set with SH-SY5Y [9] was Active.
Consider `Cc1cccc(/C=C/C(=O)c2ccc(O)c(O)c2O)c1`, for which the inhibition result in the data set on SH-SY5Y [11] is “Active”. Besides, the Activity entry in the data set with SH-SY5Y [2] is given as “Non-Toxic”. Further, the results for the IC50 in the data set with HEK293 [3] and in the data set on HEK293 [8] (setting [13]) were 450 nM and 3810 nM, respectively. In addition, the inhibition in data set [4] lay within 70.3 to 76.3%. Besides, the viability at 1 µM with SH-SY5Y [5] is 70.8 to 77.5%. Also, the result with SH-SY5Y [6] was Active. Further, in the data set with SH-SY5Y [7], the viability at 0.5 µM was 66.7 to 73.8%. The viability at 10 µM in the data set with SH-SY5Y [9] is 96.5 to 106%.
For the molecule `COCOc1ccc(C(=O)/C=C/c2cccc(C)c2)c(O)c1OCOC`, the Activity entry in the data set on SH-SY5Y [2] is listed as “Non-Toxic”. Further, the inhibition in data set [4] was 16.4%. For the same molecule, in the data set on SH-SY5Y [9], the viability at 10 µM lay in the range of 72 to 84.9%.
In the case of `COCOc1ccc(C(=O)/C=C/c2cccc(Cl)c2)c(O)c1OCOC`, in the data set with SH-SY5Y [2], the Activity entry is recorded as “Non-Toxic”. The inhibition in data set [4] worked out at 16.4%. The viability at 10 µM in the data set on SH-SY5Y [9] lay within 72 to 84.9%.
Consider `O=C(O[C@@H]1Cc2c(O)cc(O)cc2O[C@@H]1c1cc(O)c(O)c(O)c1)c1cc(O)c(O)c(O)c1` [EPIGALOCATECHIN GALLATE], for which the inhibition in data set [4] came out at 52.9%. Also, in the data set on SH-SY5Y [5], the viability at 1 µM came to 63%. In addition, the viability at 0.5 µM with SH-SY5Y [7] was determined as 60.1%. Besides, the IC50 result with HEK293 [12] and with HEK293 [8] (hek293) was “Not Active” each time. In addition, the viability at 10 µM in the data set on SH-SY5Y [9] was determined as 92.5%.
As to `COc1ccc(/C=C/C(=O)c2cccc(O)c2)cc1OC`, the Activity entry with SH-SY5Y [2] is reported as “Non-Toxic”. Besides, the inhibition entry in data set [4] was “inactive”.
As to `O=C(/C=C/c1cccc(Cl)c1)c1ccc(O)c(O)c1O`, the inhibition entry in the data set on SH-SY5Y [1] is “Active”. The Activity entry in the data set with SH-SY5Y [2] is “Non-Toxic”. For the same molecule, the IC50 is 860 nM in the data set with HEK293 [3] and 3150 nM in the data set on HEK293 [8] (setting [13]). In addition, the inhibition in data set [4] is 70.3 to 76.3%. The viability at 1 µM in the data set on SH-SY5Y [5] lay within 70.8 to 77.5%. Further, the outcome in the data set with SH-SY5Y [6] was Active. In addition, the viability at 0.5 µM in the data set with SH-SY5Y [7] fell in the range of 66.7 to 73.8%. The viability at 10 µM in the data set with SH-SY5Y [9] lay within 96.5 to 106%.
Consider `COCOc1ccc(C(=O)/C=C/c2ccc(OC)cc2)c(O)c1OCOC`, for which the Activity entry with SH-SY5Y [2] is recorded as “Non-Toxic”. The inhibition in [4] came to 16.4%. The viability at 10 µM in the data set with SH-SY5Y [9] was 72 to 84.9%.
Take `COc1cc(/C=C/C(=O)CC(=O)/C=C/c2ccc(O)c(OC)c2)ccc1O` [CURCUMIN]: the viability at 10 µM in the data set on SH-SY5Y [9] came out at 76%.

(Values after ChEMBL document CHEMBL4316585, “On the role of synthesized hydroxylated chalcones as dual functional amyloid-β aggregation and ferroptosis inhibitors for potential treatment of Alzheimer's disease” (Eur J Med Chem, 2019).)
